Laboratory results reported in ChEMBL document CHEMBL4219066, “Identification and Mitigation of Reactive Metabolites of 2-Aminoimidazole-Containing Microsomal Prostaglandin E Synthase-1 Inhibitors Terminated Due to Clinical Drug-Induced Liver Injury” (J Med Chem, 2018).

What was measured:
[1] = Drug level in human hepatocytes treated with 2-Chloro-N-(4-cyano-1H-imidazol-2-yl)-5-(pivalamidomethyl)benzamide at 2 uM after 4 hrs by LC-MS/MS analysis; format: ADME, cell-based, Hepatocyte
[2] = Drug level in rat hepatocytes treated with 2-Chloro-N-(4-cyano-1H-imidazol-2-yl)-5-(pivalamidomethyl)benzamide at 2 uM after 4 hrs by LC-MS/MS analysis; format: ADME, cell-based, Hepatocyte
[3] = Drug level in human liver microsomes treated with 2 -Chloro-N-(4,5-dimethyl-1H-imidazol-2-yl)-5-(pivalamidomethyl)benzamide at 2 uM after 0.5 hrs in presence of 1:1 ratio of unlabeled GSH and [glycine 13C2,15N]-labelled GSH by HPLC-MS analysis; format: ADME, microsome
In short: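 Glutathione-trapping incubation in human liver microsomes fortified with GSH to capture reactive intermediates. Metabolites and GSH adducts were identified by MS.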

| Drug metabolism [1] | Drug metabolism [2] | Drug metabolism [3] | SMILES |
| --- | --- | --- | --- |
| Metabolite_Detected | Metabolite_Detected |  | CC(C)(CO)C(=O)NCc1ccc(Cl)c(C(=O)Nc2nc(C#N)c[nH]2)c1 |
|  |  | Metabolite_Detected | Cc1[nH]c(NC(=O)c2cc(CNC(=O)C(C)(C)C)ccc2Cl)nc1CSC[C@H](NC(=O)CC[C@H](N)C(=O)O)C(=O)NCC(=O)O |
